Source: the EternaBench riboswitch data

Tested on: MS2 coat protein
Test: apparent Kd, MS2 coat protein; higher = weaker binding; RNA-MaP array
Procedure, shortened: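 On an Illumina sequencing chip, sequenced DNA templates served for transcription of the designed RNAs, which were then bound at room temperature by fluorescently labeled MS2 coat protein at 1.5 nM to 3 μM, with or without input ligand. Apparent Kd is the median of the fits to each cluster's binding curve. Only designs measured on at least 10 clusters were kept.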

[1] = designed as: OFF switch for flavin mononucleotide, no ligand
[2] = ligand present: flavin mononucleotide, designed as: OFF switch for flavin mononucleotide
[3] = designed as: ON switch for flavin mononucleotide, no ligand
[4] = ligand present: flavin mononucleotide, designed as: ON switch for flavin mononucleotide

| Sequence | apparent Kd [1] | apparent Kd [2] | further results |
| --- | --- | --- | --- |
| UGUCGUAAAGGAUAUACAUGAGGAUCACCCAUGUCGGCCGUUAGGCCGUAAGGUGUGCGUAGAAGGUUACAUUG | 191 nM | 149 nM | – |
| ACACAUCCACAUGAGGAUCACCCAUGUAAACCGAAAUAGCACUAGGAUAUGGGACAAACAAUUCACCAGAAGGAGUAAAAGAAA | – | – | apparent Kd [3]: 52.7 nM; apparent Kd [4]: 23.8 nM |
| CCAUUGUCAGGAUAUUGUGGUUUAGCGUCGAAAGGGCUUAGCAAGAAGGGACAUGAGGAUCACCCAUGUGUAGU | 33.8 nM | 146 nM | – |
| CCCGGUGACUAGAAGGCGCCACAUGAGGAUCACCCAUGUAUCAAAGACCGGUGAUUGCCGACGGGCGAGGAUAUAGGUGCGACG | 8.18 nM | 14.5 nM | – |
| AGUAGACGAGGAUAUACGGGCAUAUUUGAUAAGAAGAACAGACAUGAGGAUCACCCAUGUAGAAGGCGAGGCUA | 11.1 nM | 10.6 nM | – |
| UUAUUCCCGGAGGAUAUCGACGUAUUUGGCGCCCGAGAAGGCCGGACAUGAGGAUCACCCAUGUCCCGUGCUCU | 5.66 nM | 5.82 nM | – |
| UUGAAACAUGAGGAUCACCCAUGUCAGGAUAUCUUAACCCACUUACGCGAGUGUAGCCAGAGAAGGGACAGCGG | 12.1 nM | 17.4 nM | – |
| GUCACACAGUAGGAUACCAGCGUGGCUUAUCCCUGAUCGUACAUGAGGAUCACCCAUGUCCGCCCUUGGCAGCCUCCUGCUCGGA | – | – | apparent Kd (designed as: OFF switch for theophylline, no ligand): 12.7 nM; apparent Kd (ligand present: theophylline, designed as: OFF switch for theophylline): 34.5 nM |
| AAUGUGUAAGGAUAUACCGUUCAGUCUCUCCACAAUCGAUGGUAGAAGGUACAUGAGGAUCACCCAUGUGAGGA | 14.9 nM | 15.2 nM | – |
| CAACUGCUUGAGCUUACUUAUUGGACUUCCCGAGGACCGGUACGGCCGCCACUCGCAGGGACACAUGAGGAUCACCCAUGUAAAG | – | – | apparent Kd (designed as: OFF switch for tryptophan, no ligand): 15.7 nM; apparent Kd (ligand present: tryptophan, designed as: OFF switch for tryptophan): 16.2 nM |
| CCAGCAUGGCAGACCAUACAUGAGGAUCACCCAUGUAGAAGCUAGGAUAUAAAUGUAACACACUAUUAGAAGGAGCGCUACCUU | 8.55 nM | 6.51 nM | – |
| GCCAAGGUAACAGGAUAUUCUAAAGACGUGAGAUACUAAAUAAACAUGAGGAUCACCCAUGUGAAGAAGAAGGGUUAAGAGUAC | 15.2 nM | 12.5 nM | – |
| AGUCACUUCUAGAAGGCGCGGACUUACUAGCGGCGAGGAUAUAGUAGGAACAUGAGGAUCACCCAUGUCUAUUGGGUACGGCCC | 14.2 nM | 14.9 nM | – |
| CUCGCGUGAGGAUAUGCCACGCCCGAAAGGCCGGGUCAUCGGCAGAAGGCACAUGAGGAUCACCCAUGUAUCGC | 13.3 nM | 63.9 nM | – |
| UCCUCGUUUACAUGAGGAUCACCCAUGUGCUCGUCUAAACAUUAGGAUAUCGACCCUCUGCGCAUCGAGAAGGAAUACGGCGAG | 192 nM | 204 nM | – |
| GGAUACUUUGGAGGAUAUAAUUUUAUCAUCACUUGUGAUCGAUGACAUGAGGAUCACCCAUGUAAUUAGAAGGCCAUUAAUUAC | – | – | apparent Kd [3]: 239 nM; apparent Kd [4]: 38.4 nM |
| UAAUAGAAAGGAUAUACAUAGGUUGGCUAAUGACGUUCCGAACAUGAGGAUCACCCAUGUAGAAGGUUCUGCGU | 12.4 nM | 29.5 nM | – |
| GCUCUACAGGAGAAGGUCAUAUCAUCGGUUAUUGAAGGAUAUCCUCAAGGGACGCUGAGGCGUACAUGAGGAUCACCCAUGUCC | – | – | apparent Kd [3]: 84.1 nM; apparent Kd [4]: 52.2 nM |
| UGCGUCGUUUAGAAGGGAGUGGCCCAACAUGAGGAUCACCCAUGUGACGCUCAGAAUGUAUUUGCUCAGGAUAUAAAUGUCUUU | 162 nM | 123 nM | – |
| CCUCGUGGACAGGAUAUACACUCGUAUGAUCAUGUAGAAGGGUCCACAUGAGGAUCACCCAUGUUGACAGCCGU | 60.5 nM | 81.4 nM | – |
| CACAUGAGGAUCACCCAUGUCGCGGUGUGACCGAUACUCGAAUAGGAUAUGCUUGACACUUCGUGGCAGAAGGAUUGAGGUUCG | 76.6 nM | 54.9 nM | – |
| AUAUAAACGCAGAAGGAUCGUUUCCUUUAAAUGAUAGGAUAUGCCAACCUUGACAUGAGGAUCACCCAUGUGUUACUCUGUUUU | 113 nM | 98.2 nM | – |
| AGUAGGCAUUCAGGAUAUGGGGAUUUCUCACUGCCACAUGAGGAUCACCCAUGUGGAAGGUACACCCAGAAGGGAAAGUGGUUA | – | – | apparent Kd [3]: 17 nM; apparent Kd [4]: 11.3 nM |
